Measurements as given in PubChem BioAssay AID2052 (NMMLSC, 2009).
About 220 (0.067%) of roughly 330,000 compounds were called active. This is one part of a sample in which actives are shown more often than they occur.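 The calls were made as follows: active = response, share of CD8 T cells binding vesicles, and their 90th percentile fluorescence all below set limits (cut at about 80% in these data, passing the limit was not always enough); inactive = the rest, inconclusive results apart.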 Non-standard residues stand in square brackets, D forms with d. Residues, ends and D or L forms follow the SMILES beside them. ξ: configuration not given here. ξV = CC(C)C(N)C(=O)O

Assay: murine CD8 T cell vesicle adhesion modulation – mouse 2C CD8+ T cells, flow cytometry, primary screen (AID 2052);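 as to double positive events: binding gate set so that unloaded-vesicle control wells show 10% double positive cells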;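 as to response (vesicle binding): values below 100% mean blocked vesicle binding to the CD8+ T cells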
Conditions: 2C CD8+ T cell-vesicle binding, at 7 µM, stronger effect = lower value; double positive events: measured here: CD8+ vesicle-bound cell fraction
Summary of the method: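 Assay system: 2C TCR transgenic mouse naive CD8+ T cells, MACS-purified | Read-out: CD8+ gate FL2 mean fluorescence as % of same-row positive control | Signal: High-throughput flow cytometry with anti-B7-1 and anti-CD8 staining | Timing: Binding step 1.5 h, 37 °C, antibody labelling 20 min, ice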
In the case of `C1=C(N2CCOCC2)/C(=C/c2nc3ccccc3[nH]2)CC1`, the double positive events is reported as 33.6% and the response (vesicle binding) is reported as 242% (inactive). For `COc1ccc(CNc2nnnn2C)cc1`, the double positive events was 4% and the response (vesicle binding) was 0% (active). In the case of `CC(=O)c1ccc(N2CCN(CC(=O)Nc3ccccc3N3CCOCC3)CC2)cc1`, the double positive events is reported as 42.5% and the response (vesicle binding) is reported as 203% (inactive). For `COc1ccccc1C(=O)Nc1ccnn1C1CCN(C(=O)C(C)(C)C)CC1`, the double positive events was 51.4% and the response (vesicle binding) was 266% (inactive). For `CO/N=C/c1ccc(N2CCN(C(=O)c3cccc(Cl)c3)CC2)c([N+](=O)[O-])c1`, the double positive events was 24.8% and the response (vesicle binding) was 143% (inactive). In the case of `COc1ccccc1C(=O)NC(CCSC)C(=O)NNC(=O)c1csc(N2CCOCC2)n1` (stereo unspecified), the double positive events is reported as 27.1% and the response (vesicle binding) is reported as 242% (inactive). In the case of `COc1cc(OC)c(-n2cc(-c3ccc(Cl)cc3)[nH]c2=O)cc1Cl`, the double positive events is reported as 39.5% and the response (vesicle binding) is reported as 546% (inactive). In the case of `COc1ccc(NC(C(=O)Nc2cccc(C(C)=O)c2)c2ccccc2)cc1` (stereo unspecified), the double positive events is reported as 36% and the response (vesicle binding) is reported as 198% (inactive). In the case of `COC(=O)NNC(=O)C1CCC(C)CC1` (stereo unspecified), the double positive events is reported as 13.1% and the response (vesicle binding) is reported as 199% (inactive). With `O=C(NCc1ccc2c(c1)OCO2)c1cc(F)c(F)cc1Cl` the double positive events was 11.4% and the response (vesicle binding) was 338% (inactive). In the case of `COc1ccc(C(=O)COC(=O)c2nn(C)c(=O)c3ccccc23)c(OC)c1`, the double positive events is reported as 13.7% and the response (vesicle binding) is reported as 187% (inactive). For `CCc1ccc(-n2c(SCc3cc(=O)n4cc(Br)ccc4n3)nc3[nH]ncc3c2=O)cc1`, the double positive events was 30.8% and the response (vesicle binding) was 314% (inactive). With `CC(=O)NC(C(=O)NCC(N)=O)C(C)C` (stereo unspecified) (Ac-[ξV]-Gly-NH2) the double positive events was 32.4% and the response (vesicle binding) was 396% (inactive). For `Cc1ccc(OCC(=O)Nc2ccc(C(=O)O)cc2NC(=O)COc2ccc(C)c(C)c2)cc1C`, the double positive events was 35.6% and the response (vesicle binding) was 196% (inactive). With `O=C(Nc1cccn(Cc2c(Cl)cccc2Cl)c1=O)c1ccc(Cl)cc1` the double positive events was 24.7% and the response (vesicle binding) was 379% (inactive). In the case of `COc1ccc(N2CC(C)Cn3c2nc2c3c(=O)n(Cc3ccccc3F)c(=O)n2C)c(OC)c1` (stereo unspecified), the double positive events is reported as 27.6% and the response (vesicle binding) is reported as 423% (inactive). With `CCCn1cc(S(=O)(=O)c2ccc(C)cc2)c(=O)c2cc(OCC)ccc21` the double positive events was 38.4% and the response (vesicle binding) was 435% (inactive). For `Cc1ccc(-c2csc(NC(=O)C3=COCCO3)n2)cc1C`, the double positive events was 20.8% and the response (vesicle binding) was 138% (inactive). With `COC(=O)[C@@H]1CC(O)CN1C(=O)C12CC3CC(CC(C3)C1)C2` (stereo partly specified) the double positive events was 52.2% and the response (vesicle binding) was 228% (inactive). In the case of `CCCn1nnnc1NCc1ccc(OC)cc1`, the double positive events is reported as 56.3% and the response (vesicle binding) is reported as 308% (inactive). In the case of `CCc1cccc2c3c([nH]c12)C(CC)(CC(=O)O)OCC3` (stereo unspecified), the double positive events is reported as 14.8% and the response (vesicle binding) is reported as 487% (inactive). In the case of `CC(=O)Nc1ccc(S(=O)(=O)Oc2ccc(Br)cc2C(=S)N2CCOCC2)cc1`, the double positive events is reported as 35.8% and the response (vesicle binding) is reported as 429% (inactive). With `O=S(=O)(Nc1ccc(Cl)cn1)c1cnc(Cl)c(Br)c1` the double positive events was 15.2% and the response (vesicle binding) was 0% (inactive). With `CC1CCN(c2ccc(S(=O)(=O)Nc3cc(C(=O)O)cc(C(=O)O)c3)cc2[N+](=O)[O-])CC1` the double positive events was 24.9% and the response (vesicle binding) was 234% (inactive). With `CCCc1c(C(=O)Nc2ccc(F)cc2)cnn1-c1ccccc1` the double positive events was 19.3% and the response (vesicle binding) was 479% (inactive). With `CC(Oc1ccccc1)C(=O)Nc1c2c(nn1-c1ccccc1)CS(=O)C2` (stereo unspecified) the double positive events was 7.9% and the response (vesicle binding) was 237% (inactive). For `Cc1nc([N+](=O)[O-])c(NCCCO)n1Cc1ccccc1`, the double positive events was 19.6% and the response (vesicle binding) was 72.9% (inactive). For `COc1ccc(C2=Nn3c(nnc3-c3ccccc3OC)SC2)cc1OC1CCCC1`, the double positive events was 2.5% and the response (vesicle binding) was 196% (inactive). For `COc1ccccc1S(=O)(=O)NCc1ccc(C(=O)N(C)Cc2ccc(F)cc2)cc1`, the double positive events was 31.2% and the response (vesicle binding) was 557% (inactive). For `Cc1ccccc1NC(=O)Nc1ccccc1N1CCCCC1`, the double positive events was 27.3% and the response (vesicle binding) was 308% (inactive). With `CCSc1nnc(SCC(=O)NNC(=O)c2ccccc2F)s1` the double positive events was 59.2% and the response (vesicle binding) was 194% (inactive). For `CCOc1ccc2[nH]c(=O)c(C(c3nnnn3CCOC)N3CCOCC3)cc2c1` (stereo unspecified), the double positive events was 11.4% and the response (vesicle binding) was 261% (inactive). In the case of `Cc1nn(Cc2ccc(C(=O)N3N=C(C(F)F)CC3(O)C(F)F)cc2)c(C)c1[N+](=O)[O-]` (stereo unspecified), the double positive events is reported as 36.3% and the response (vesicle binding) is reported as 446% (inactive). For `COc1cc(N)c(Cl)cc1C(=O)OCC(=O)c1ccc2c(c1)NC(=O)CO2`, the double positive events was 29.1% and the response (vesicle binding) was 484% (inactive). With `O=C(NCc1cccnc1)c1ccccc1NC(=O)c1c(F)cccc1F` the double positive events was 21.9% and the response (vesicle binding) was 104% (inactive). With `CSc1nnc(SCc2nc3sc(C(=O)O)c(C)c3c(=O)[nH]2)s1` the double positive events was 37.4% and the response (vesicle binding) was 501% (inactive). In the case of `O=C(CSc1ccc(-c2ccccn2)nn1)Nc1ccccc1`, the double positive events is reported as 12.5% and the response (vesicle binding) is reported as 157% (inactive). For `O=C(c1ccco1)N1CCN(C(=O)C2c3ccccc3Oc3ccccc32)CC1`, the double positive events was 0% and the response (vesicle binding) was 0% (active). For `CCc1cc(CNC(=O)CC2C(=O)NCCN2Cc2ccccc2C(F)(F)F)on1` (stereo unspecified), the double positive events was 21.1% and the response (vesicle binding) was 297% (inactive). With `CCOc1ccc(S(=O)(=O)NCc2ccc3c(c2)OCO3)cc1C` the double positive events was 23.9% and the response (vesicle binding) was 381% (inactive). For `CCCN=C1NC(=O)C(CC(=O)NCCc2ccc(OC)c(OC)c2)S1` (stereo unspecified), the double positive events was 39.4% and the response (vesicle binding) was 112% (inactive). With `Cc1ccc(C(=O)Nc2ccc(C)c(S(=O)(=O)N(C)C)c2)s1` the double positive events was 45.5% and the response (vesicle binding) was 218% (inactive). With `COC(=O)C(C(=O)Nc1cccc(C)n1)C1CCCCCC1` (stereo unspecified) the double positive events was 44.3% and the response (vesicle binding) was 158% (inactive).
